For data set [1], the system named is Mycolicibacterium smegmatis. Kind of data set: Antibiofilm activity against Mycobacterium smegmatis mc2 155 ATCC 700084 assessed as inhibition of biofilm formation measured after 24 hrs by crystal violet reporter assay. Conditions: MC2 155 ATCC 700084, 24 h. In kind it is functional, organism-based. For orientation: A reporter such as luciferase makes a cellular process visible.

Data set [2] concerns Mycolicibacterium smegmatis. Nature of the data set: Antibiofilm activity against Mycobacterium smegmatis mc2 155 ATCC 700084 assessed as dispersion of preformed biofilms measured after 24 hrs by crystal violet reporter assay. Type of data set: functional, organism-based. As to conditions: MC2 155 ATCC 700084, 24 h. In short, it runs like this:
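Cultures (48 h) diluted to 0.01 in M9 minimal salts with glucose, MgSO4 and CaCl2 in PVC plates. Biofilm grown stationary at 37 °C for 48 h, washed, then fresh medium with compound added for 24 h at 37 °C. Stained with 0.1% crystal violet 30 min, solubilised in 95% ethanol, OD540 read. Media blanks subtracted. Dispersion calculated against untreated biofilm wells. At least three repeats.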

Data set [3] is described as follows: Hemolytic activity in sheep RBC assessed as hemolysis at 500 uM measured after 1 hr by UV spectrometer analysis. In kind it is ADME, cell-based, Ovis aries, Erythrocyte. Conditions: sheep red blood cells (erythrocytes), read-out: Activity. The essentials:
(§1)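 Mechanically defibrinated sheep blood was centrifuged, and the cells were washed and resuspended in PBS three times, then diluted 10-fold. Compound was added from DMSO stock. Controls were 1% Triton X (100% lysis) and PBS (zero lysis). Samples were incubated 1 h at 37 °C with shaking at 200 rpm, then centrifuged. Supernatant was diluted 40-fold in distilled water and read at A540. Run in duplicate, repeated at least twice.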

A short description of data set [4]: Hemolytic activity in sheep RBC assessed as hemolysis at 200 uM measured after 1 hr by UV spectrometer analysis. Conditions: sheep red blood cells (erythrocytes), read-out: Activity. In kind it is ADME, cell-based, Ovis aries, Erythrocyte. In short, it runs like this: as §1
Data set [5] deals with Mycolicibacterium smegmatis. Nature of the data set: Potentiation of Cefotaxime-induced antibacterial activity against Mycobacterium smegmatis mc2 155 ATCC 700084 assessed as fold reduction in Cefotaxime MIC at 30 uM incubated for 48 hrs by alamarblue dye based broth microdilution method. Type of data set: functional. In short, it runs like this: (§2)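 Inoculum from 48 h cultures set to 5 x 10^5 CFU/mL in 7H9 + ADC and pre-dosed with compound from DMSO stock at fixed concentration. β-lactam two-fold serially diluted from top concentration, with an antibiotic-only control series. Stationary 37 °C for 48 h, then alamarBlue for 8 h. MIC is the lowest blue (non-viable) well. Fold reduction is relative to the antibiotic-only MIC. Duplicates, at least two repeats.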
On the technique in general: Resazurin is reduced to fluorescent resorufin, in cell work by metabolically active cells.

The subject of data set [6] is Mycolicibacterium smegmatis. Kind of data set: Potentiation of oxacillin-induced antibacterial activity against Mycobacterium smegmatis mc2 155 ATCC 700084 assessed as fold reduction in oxacillin MIC at 30 uM incubated for 48 hrs by alamarblue dye based broth microdilution method. In kind it is functional. In short, it runs like this: as §2
Data set [7] has as its system Mycolicibacterium smegmatis. Kind of data set: Potentiation of Cefoxitin-induced antibacterial activity against Mycobacterium smegmatis mc2 155 ATCC 700084 assessed as fold reduction in Cefoxitin MIC at 30 uM incubated for 48 hrs by alamarblue dye based broth microdilution method. Type of data set: functional. The essentials: as §2
Data set [8] relates to Mycolicibacterium smegmatis. Kind of data set: Potentiation of Ceftazidime-induced antibacterial activity against Mycobacterium smegmatis mc2 155 ATCC 700084 assessed as fold reduction in Ceftazidime MIC at 30 uM incubated for 48 hrs by alamarblue dye based broth microdilution method. In kind it is functional. In short, it runs like this:
as §2

The test system of data set [9] is Mycolicibacterium smegmatis. Kind of data set: Potentiation of Ampicillin-induced antibacterial activity against Mycobacterium smegmatis mc2 155 ATCC 700084 assessed as fold reduction in Ampicillin MIC at 30 uM incubated for 48 hrs by alamarblue dye based broth microdilution method. Type of data set: functional. In short, it runs like this:
as §2

Data set [10] has as its system Mycolicibacterium smegmatis. Nature of the data set: Potentiation of Cefotaxime-induced antibacterial activity against Mycobacterium smegmatis mc2 155 ATCC 700084 assessed as Cefotaxime MIC at 30 uM incubated for 48 hrs by alamarblue dye based broth microdilution method (reference value: 128 ug/ml). In kind it is functional. The essentials: as §2
The subject of data set [11] is Mycolicibacterium smegmatis. Kind of data set: Potentiation of Oxacillin-induced antibacterial activity against Mycobacterium smegmatis mc2 155 ATCC 700084 assessed as Oxacillin MIC at 30 uM incubated for 48 hrs by alamarblue dye based broth microdilution method (Rvb =512 ug/ml). Type of data set: functional. The essentials:
as §2

In data set [12] the test system is Mycolicibacterium smegmatis. Nature of the data set: Potentiation of Cefoxitin-induced antibacterial activity against Mycobacterium smegmatis mc2 155 ATCC 700084 assessed as Cefoxitin MIC at 30 uM incubated for 48 hrs by alamarblue dye based broth microdilution method (reference value: 16 ug/ml). Type of data set: functional. In short, it runs like this: as §2

Data set [13] deals with Mycolicibacterium smegmatis. Nature of the data set: Potentiation of Ceftazidime-induced antibacterial activity against Mycobacterium smegmatis mc2 155 ATCC 700084 assessed as Ceftazidime MIC at 30 uM incubated for 48 hrs by alamarblue dye based broth microdilution method (reference value: 512 ug/ml). In kind it is functional. In short, it runs like this:
as §2

In data set [14] the test system is Mycolicibacterium smegmatis. Kind of data set: Potentiation of Ampicillin-induced antibacterial activity against Mycobacterium smegmatis mc2 155 ATCC 700084 assessed as Ampicillin MIC at 30 uM incubated for 48 hrs by alamarblue dye based broth microdilution method (reference value: 128 ug/ml). In kind it is functional. In short, it runs like this: as §2
For data set [15], the system named is Mycolicibacterium smegmatis. Kind of data set: Antibacterial activity against Mycobacterium smegmatis mc2 155 ATCC 700084 assessed as inhibition of bacterial growth incubated for 48 hrs by alamarblue dye based broth microdilution method. Type of data set: functional. In short, it runs like this:
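Inoculum from 48 h cultures set to 5 x 10^5 CFU/mL in 7H9 + ADC. Compound in DMSO two-fold serially diluted from 200 µM top concentration. Stationary 37 °C for 48 h, then alamarBlue for 8 h at 37 °C. MIC is the lowest concentration with no viable bacteria (blue, not pink). Duplicate wells, at least two independent repeats.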

Data set [16] deals with Mycolicibacterium smegmatis. Nature of the data set: Potentiation of Cefotaxime-induced antibacterial activity against Mycobacterium smegmatis mc2 155 ATCC 700084 assessed as fold reduction in Cefotaxime MIC at 60 uM incubated for 48 hrs by alamarblue dye based broth microdilution method. In kind it is functional. In short, it runs like this:
as §2

Data set [17] concerns Mycolicibacterium smegmatis. Kind of data set: Potentiation of oxacillin-induced antibacterial activity against Mycobacterium smegmatis mc2 155 ATCC 700084 assessed as fold reduction in oxacillin MIC at 60 uM incubated for 48 hrs by alamarblue dye based broth microdilution method. Type of data set: functional. The essentials:
as §2

Data set [18] has as its system Mycolicibacterium smegmatis. Nature of the data set: Potentiation of Cefoxitin-induced antibacterial activity against Mycobacterium smegmatis mc2 155 ATCC 700084 assessed as fold reduction in Cefoxitin MIC at 60 uM incubated for 48 hrs by alamarblue dye based broth microdilution method. In kind it is functional. The essentials:
as §2

Data set [19] concerns Mycolicibacterium smegmatis. Kind of data set: Potentiation of Ceftazidime-induced antibacterial activity against Mycobacterium smegmatis mc2 155 ATCC 700084 assessed as fold reduction in Ceftazidime MIC at 60 uM incubated for 48 hrs by alamarblue dye based broth microdilution method. In kind it is functional. The essentials: as §2
The subject of data set [20] is Mycolicibacterium smegmatis. Kind of data set: Potentiation of Ampicillin-induced antibacterial activity against Mycobacterium smegmatis mc2 155 ATCC 700084 assessed as fold reduction in Ampicillin MIC at 60 uM incubated for 48 hrs by alamarblue dye based broth microdilution method. Type of data set: functional. The essentials: as §2
The subject of data set [21] is Mycolicibacterium smegmatis. Nature of the data set: Potentiation of Cefotaxime-induced antibacterial activity against Mycobacterium smegmatis mc2 155 ATCC 700084 assessed as Cefotaxime MIC at 60 uM incubated for 48 hrs by alamarblue dye based broth microdilution method (reference value: 128 ug/ml). Type of data set: functional. The essentials:
as §2

The test system of data set [22] is Mycolicibacterium smegmatis. Nature of the data set: Potentiation of Oxacillin-induced antibacterial activity against Mycobacterium smegmatis mc2 155 ATCC 700084 assessed as Oxacillin MIC at 60 uM incubated for 48 hrs by alamarblue dye based broth microdilution method (Rvb =512 ug/ml). In kind it is functional. The essentials: as §2
Data set [23] relates to Mycolicibacterium smegmatis. Kind of data set: Potentiation of Cefoxitin-induced antibacterial activity against Mycobacterium smegmatis mc2 155 ATCC 700084 assessed as Cefoxitin MIC at 60 uM incubated for 48 hrs by alamarblue dye based broth microdilution method (reference value: 16 ug/ml). Type of data set: functional. In short, it runs like this:
as §2

For data set [24], the system named is Mycolicibacterium smegmatis. Nature of the data set: Potentiation of Ceftazidime-induced antibacterial activity against Mycobacterium smegmatis mc2 155 ATCC 700084 assessed as Ceftazidime MIC at 60 uM incubated for 48 hrs by alamarblue dye based broth microdilution method (reference value: 512 ug/ml). In kind it is functional. In short, it runs like this: as §2

In data set [25] the test system is Mycolicibacterium smegmatis. Nature of the data set: Potentiation of Ampicillin-induced antibacterial activity against Mycobacterium smegmatis mc2 155 ATCC 700084 assessed as Ampicillin MIC at 60 uM incubated for 48 hrs by alamarblue dye based broth microdilution method (reference value: 128 ug/ml). In kind it is functional. The essentials:
as §2

pEC50, pIC50: −log10 of the molar value. In brackets after ≈: the same amount, converted by molar mass. Bounds are passed on as bounds.

As a reminder, the pIC50 is −log10 of the IC50, conventionally taken in molar units. The term pEC50 denotes the EC50 on a negative log10 scale, so that one unit is a factor of ten. A word on the MIC: it is the least concentration at which growth counts as inhibited.

On to `Nc1nc(-c2c[nH]c3cc(Br)ccc23)c[nH]1`, for which the negative logarithm of the IC50 (pIC50) in data set [1] is 5.12. Besides, the pEC50 in [2] was 4.55. In addition, the hemolysis at 1 h, 500 µM in data set [3] is 14%. Further, the hemolysis at 1 h, 200 µM in data set [4] was found to be 7%. Also, the “fold change (FC)” value in [5] is reported as 0; in data set [6], 0; in data set [7] it was 0; in [8] it was 4; in [9], 0. For the same compound, the MIC was determined as 128 µg/mL in data set [10]; 512 µg/mL in data set [11]; 16 µg/mL in data set [12]; 128 µg/mL in data set [13]; 128 µg/mL in data set [14]; 100 µM (≈ 27.7 µg/mL) in data set [15].

In the case of `Brc1ccc2[nH]cc(-c3ccnc(NCc4ccccc4)n3)c2c1`, the pIC50 in [1] is 5.16. Moreover, the pEC50 in [2] is 4.55. The “fold change (FC)” value in data set [16] is reported as 2; in data set [17] it was 2; in data set [18], 0; in data set [19], 0; in [20], 2. In addition, in data set [3], the hemolysis at 1 h, 500 µM was determined as 32%. In addition, the hemolysis at 1 h, 200 µM in data set [4] came to 9%. The minimal inhibitory concentration (MIC) was 64 µg/mL in data set [21]; 256 µg/mL in data set [22]; 16 µg/mL in data set [23]; 512 µg/mL in data set [24]; 64 µg/mL in data set [25]; no less than 200 µM in [15].

The values are drawn from ChEMBL document CHEMBL4699393, “Meridianin D analogues possess antibiofilm activity against Mycobacterium smegmatis” (RSC Med Chem, 2020).
